Source: PubChem BioAssay
Insulin prom act: TRM-6 insulin promoter activation. TRM-6 cells (human fetal islet line), insulin promoter eGFP reporter, imaging; plate-scaled: unstimulated 0, stimulated control 100. 130,000 compounds, 0.81% hits. activation, % at 2 µM;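 active = activation at 2 µM above a set limit, confirmed on inspection of the cell images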;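 also: share of cells whose green reporter signal exceeds an intensity cutoff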
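Assay system: TRM-6 human fetal islet cells, insulin promoter–eGFP reporter; Also added: 0.75 µM tamoxifen as reporter inducer; Schedule: 15 h tamoxifen pre-treatment, 48 h compound treatment at 37 °C; Signal: fixed-cell fluorescence microscopy, eGFP plus Hoechst; Read-out: percent activation from GFP-positive cell fraction; Control set: stimulated and unstimulated wells.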
Active calls of the source: *. The full list was thinned out, with hits kept by preference.

SMILES	Insulin prom act
O=C(COc1ccccc1)Nc1ccc(Cl)cc1C(=O)c1ccccc1	116.7
N/C(=N/[N+](=O)[O-])N1CCN(C(=O)c2ccc(Cl)cc2)CC1	-71.4
CCN(CC)c1ccc(/C=N/c2sc3c(c2C#N)C2CCN3CC2)c(O)c1	284.6*
CSc1ccc(C(=O)C2CCCN(Cc3cc4ccccc4[nH]3)C2)cc1 (stereo not drawn)	-5.6
Cc1sc2nc(COC(=O)Cc3ccccc3)[nH]c(=O)c2c1C	-8.3
COc1ccccc1Cn1c(SCC(=O)C(C)(C)C)nc2cc(C(=O)N3CCC4(CC3)OCCO4)ccc2c1=O	0.0
CCCNc1nc(OC)nc(N2CC3CC(C2)c2cccc(=O)n2C3)n1 (stereo not drawn)	-6.7
Cc1c(C(=O)N2CCC3(CC2)OCCO3)sc2ncnc(N3CCN(c4ccccn4)CC3)c12	-3.1
CC(C)(C)NC(=S)N1CCn2cccc2C1c1cccnc1 (stereo not drawn)	0.0
OC(CCNCCc1c[nH]c2ccccc12)C(F)(F)F (stereo not drawn)	-9.1
N=C1c2ccccc2CN1c1ncccn1	0.0
Cc1nn(Cc2ccc(Cl)cc2Cl)c(Cl)c1C(=O)Nc1ccc(OC(F)F)cc1	3.3
Cc1ccc(C(=O)Nc2ccc(Cl)cc2C(=O)c2ccccc2)cc1	113.3
CC(C)N1CCC2(CC1)NC(CO)(CO)CO2	-6.5
C=CC(C)C(C(=O)c1ccccc1)N(C)C (stereo not drawn)	6.7
O=c1[nH]c(=S)n(Cc2ccc(F)cc2)c(O)c1C=NCc1cccnc1	-2.8
O=C1C2CCN(CC2)C1Cc1ccc(OCCOc2ccccc2)cc1 (stereo not drawn)	-7.7
CCNC(=O)NNC(=O)C1CC(c2cccnc2)=NO1 (stereo not drawn)	0.0
Cc1ccc[n+](CC(O)Cn2c3ccccc3c3ccccc32)c1 (stereo not drawn)	106.3
C=Cc1ccc(Cn2c(C(=O)O)c(C=O)c3ccccc32)cc1	-5.9
COc1ccccc1Cn1c(SCC#N)nc2cc(C(=O)N3CCC4(CC3)OCCO4)ccc2c1=O	0.0
O=C(c1cc(-c2ccccc2)on1)N1CCC2(CC1)OCCO2	0.0
CCOC(=O)c1ccc(N=Cc2c(O)n(-c3ccccc3F)c(=S)[nH]c2=O)cc1	-2.7
Fc1ccccc1CCNCc1cccc(Cl)c1Cl	0.0
Nc1nnc(CCN2CCCCC2)s1	-35.7
SMILES	Insulin prom act
CCC(C)NC(=O)CN1C(=O)CN=C(c2ccccc2)c2ccccc21 (stereo not drawn)	-2.3
CCOC(=O)c1cc(CC)sc1/N=C/C1C(=O)NC(=S)NC1=O	295.0*
CC1CCC/C=C/C2CC(O)CC2C(O)/C=C/C(=O)O1 (stereo not drawn)	227.6*
O=[N+]([O-])[N-][n+]1cnn(Cc2ccc(Cl)cc2)c1	141.2*
CN1/C(=C\C=C\C2=[N+](C)c3ccc4ccccc4c3C2(C)C)C(C)(C)c2ccccc21	151.4*
Nc1ccc(C2(c3ccc(N)cc3)CN3CCC2CC3)cc1	6.7
CC1CCC[C@H](O)CCCCCc2cc(O)cc(O)c2C(=O)O1 (stereo partly drawn)	147.6
COc1ccc(N=C2SCCCN2C)cc1	512.5*
O=P(O)(O)Cc1ccccc1OP(=O)(c1ccccc1)c1ccccc1	0.0
Cc1ccc(S(=O)(=O)CC(C)(O)C(=O)Nc2cccc(C(F)(F)F)c2)cc1 (stereo not drawn)	212.5*
CC(C)n1cc(C(=O)N(CC(=O)NC(C)(C)C)Cc2ccccc2)cn1	138.9
CCP(=S)(CC)c1ccc(N(C)C)cc1	396.3*
CN(C)CCCN=Cc1c(O)n(CCc2ccccc2)c(=O)[nH]c1=O	-6.7
CC(=Nc1c(C)n(C)n(-c2ccccc2)c1=O)c1c(O)n(Cc2ccccc2)c(=O)[nH]c1=O	0.0
COC(=NC1CCCC1)C(O)c1c[nH]c2ccccc12 (stereo not drawn)	666.7*
CC1(C)COC(Nc2ccc(Cl)cc2)=N1	5.4
Cc1ccc(Cn2nc(C)c(C=O)c2Cl)cc1	-9.5
COCCNCCOc1ccc(C(C)(C)c2ccccc2)cc1	107.7
Cc1cc2ccccc2c(=O)n1CC(=O)NCC(=O)N1CCC2(CC1)OCCO2	-6.7
c1ccc(C2CC3CC(c4ccco4)N2O3)cc1 (stereo not drawn)	-5.4
Cc1ccc(C2=NC(C)(C)N3C2C3c2ccc([N+](=O)[O-])cc2)cc1 (stereo not drawn)	7.7
O=C(COc1ccc(Cl)cc1)N1CCN(Cc2ccc([N+](=O)[O-])cc2)CC1	9.1
CN1C(=O)N(C)C(=O)C2(Cc3c(ccc4ccccc34)N(C)C2)C1=O	129.4*
CCC(COC(=O)NC)NC(=O)Oc1ccccc1 (stereo not drawn)	2.9
ON1C2CCCCC2N(O)C1c1ccccc1F (stereo not drawn)	5.1
SMILES	Insulin prom act
CN1/C(=C\C=C2C(=O)NC(=O)NC2=O)C(C)(C)c2ccccc21	0.0
O=c1c2ccccc2nc(-c2ccco2)n1-c1cccnc1	-2.9
C[N+](C)(C)c1ccccc1	6.7
O=C(CNS(=O)(=O)c1cccs1)N1CCC2(CC1)OCCO2	0.0
COc1c(C)cc(C(=O)C2CCCN(Cc3ccccn3)C2)cc1C (stereo not drawn)	319.0*
CC1(C)CC(=O)C=C(NCCN2CCN(C(=O)Cc3ccc(Cl)cc3)CC2)C1	-7.0
Cc1ccccc1N1C(=O)CC(=O)N(c2ccccc2C)C1=O	-8.3
CN1CCN(Cc2ccccc2Sc2ccccc2)CC1	-7.7
O=C1c2cccc3cccc(c23)C(=O)N1/N=C/c1c(O)n(-c2ccccc2)c(=O)[nH]c1=O	5.3
Cc1c(N=Cc2c(O)n(CCc3ccc(F)cc3)c(=O)[nH]c2=O)c(=O)n(-c2ccccc2)n1C	400.0*
COc1ccc(N=Cc2c(O)n(-c3ccc(C)cc3)c(=O)[nH]c2=O)cc1	-83.3
O=c1c2ccccc2nc(SCC2CCCCO2)n1-c1ccccc1 (stereo not drawn)	366.7*
O=C(c1ccc2c(c1)OCO2)C1CCCN(Cc2ccccn2)C1 (stereo not drawn)	-6.7
Cc1ccc(C2N(c3ccccn3)C(=O)C3CCCN32)o1 (stereo not drawn)	6.7
O=C(c1cccnc1)c1cc2ccccc2[nH]1	-3.1
C=CCn1c(=O)c(C=Nc2cccnc2Cl)c(O)n(CCCC)c1=O	7.1
OC12ONC(c3ccccn3)C1N1CCC2CC1 (stereo not drawn)	107.7
O=C(NCc1ccc(C(=O)N2CCC3(CC2)OCCO3)cc1)c1cccc(Br)c1	226.7*
CC12CCC3C(CC=C4CC5(CCC43C)OCCO5)C1CCC2=O (stereo not drawn)	4.8
O=C1NC(=O)N(c2ccc(Cl)cc2)C(=O)/C1=C\c1ccc(Sc2nc3ccccc3[nH]2)o1	7.4
